# Columns and labels:
# [1] = Inhibition of PDE4 in PBMC (unknown origin) assessed as reduction in LPS-induced TNFalpha production incubated for 24 hrs by ELISA; settings: Homo sapiens
# [2] = Inhibition of PDE4 in human whole blood assessed as reduction in LPS-induced TNFalpha production incubated for 24 hrs by ELISA; assay type: tissue-based
# Summary of the method: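 Human whole blood was preincubated with LPS (final 1 μg/mL) for 10 min at 37 °C with rocking. 200 μL was added to wells holding increasing inhibitor concentrations in 100% DMSO. Plates were incubated 24 h at 37 °C under agitation, then placed on ice, diluted with PBS and centrifuged at 800g, 4 °C, for 15 min before TNF-α measurement.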
# [3] = Drug metabolism in human liver S9 fraction assessed as glucuronidation in presence of PAPS and UDPGA incubated for 20 mins; assay type: ADME, subcellular; settings: read-out: Drug metabolism
# [4] = Drug metabolism in human liver S9 fraction assessed as sulfonation in presence of PAPS and UDPGA incubated for 20 mins; assay type: ADME, subcellular; settings: read-out: Drug metabolism
# Rattus norvegicus [5] = assay: Anti-inflammatory activity in Sprague-Dawley rat assessed as inhibition of LPS-induced neutrophilia at 10 to 1000 ug/kg, it administered as suspension with Penn-Century micro-sprayer aerosolizer dosed 1 hrs before LPS challenge and measured 5 hrs post dose; assay type: functional; settings: inhaled or nasal
# Summary of the method: (§1)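 Suspensions in PBS/0.2% Tween 80 were homogenized, with lower doses made by 1:10 dilutions. 0.2 mL was given intratracheally by MicroSprayer to isoflurane-anesthetized fasted male Sprague-Dawley rats (230–280 g). At 1 or 18 h, rats received nebulized LPS (30 mL of a 1:100 PBS dilution of 100 mg/10 mL stock) over 40 min. Four hours later, BAL neutrophils were counted by flow cytometry.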
# Rattus norvegicus [6] = assay: Anti-inflammatory activity in Sprague-Dawley rat assessed as inhibition of LPS-induced neutrophilia at 1000 ug/kg, it administered as suspension with Penn-Century micro-sprayer aerosolizer dosed 18 hrs before LPS challenge and measured 22 hrs post dose; assay type: functional; settings: inhaled or nasal; summary of the method: as §1
# Rattus norvegicus [7] = assay: Anti-inflammatory activity in Sprague-Dawley rat assessed as inhibition of LPS-induced neutrophilia at 10 to 1000 ug/kg, it administered as dry powder with lactose carrier through Penn-Century insufflator dosed 1 hrs before LPS challenge and measured 5 hrs post dose; assay type: functional
# Summary of the method: (§2)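 Compounds were micronized, comixed with lactose, and 5 mg of the mixture was insufflated intratracheally into isoflurane-anesthetized fasted male Sprague-Dawley rats (230–280 g). LPS aerosol (30 mL of a 1:100 PBS dilution of 100 mg/10 mL stock) was nebulized for 40 min at 1 or 18 h post-dose. BAL was taken 4 h later and neutrophils counted by flow cytometry. Controls: lactose alone, lactose+LPS, fluticasone (10% in lactose).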
# Rattus norvegicus [8] = assay: Anti-inflammatory activity in Sprague-Dawley rat assessed as inhibition of LPS-induced neutrophilia at 2000 ug/kg, it administered as dry powder with lactose carrier through Penn-Century insufflator dosed 18 hrs before LPS challenge and measured 22 hrs post dose; assay type: functional; summary of the method: as §2
# Adenosine receptor A1 = target: T1, Adenosine receptor A1 (Homo sapiens, UniProt P30542); assay: Antagonist activity at adenosine A1 receptor (unknown origin)
# T1 sequence (P30542 whole entry): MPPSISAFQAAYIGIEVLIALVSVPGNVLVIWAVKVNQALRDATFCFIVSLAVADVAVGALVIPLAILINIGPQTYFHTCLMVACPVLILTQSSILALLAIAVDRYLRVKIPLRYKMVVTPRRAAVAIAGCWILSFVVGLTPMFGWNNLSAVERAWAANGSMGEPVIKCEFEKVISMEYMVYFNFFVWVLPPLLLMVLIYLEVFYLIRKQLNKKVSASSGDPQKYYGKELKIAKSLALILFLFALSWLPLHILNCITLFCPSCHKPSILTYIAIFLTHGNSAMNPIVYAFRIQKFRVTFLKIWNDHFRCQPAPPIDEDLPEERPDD
# Adenosine receptor A2a = Adenosine receptor A2a (Homo sapiens, UniProt P29274); assay: Antagonist activity at adenosine A2a receptor (unknown origin)
# Adenosine receptor A2a, sequence (P29274 whole entry): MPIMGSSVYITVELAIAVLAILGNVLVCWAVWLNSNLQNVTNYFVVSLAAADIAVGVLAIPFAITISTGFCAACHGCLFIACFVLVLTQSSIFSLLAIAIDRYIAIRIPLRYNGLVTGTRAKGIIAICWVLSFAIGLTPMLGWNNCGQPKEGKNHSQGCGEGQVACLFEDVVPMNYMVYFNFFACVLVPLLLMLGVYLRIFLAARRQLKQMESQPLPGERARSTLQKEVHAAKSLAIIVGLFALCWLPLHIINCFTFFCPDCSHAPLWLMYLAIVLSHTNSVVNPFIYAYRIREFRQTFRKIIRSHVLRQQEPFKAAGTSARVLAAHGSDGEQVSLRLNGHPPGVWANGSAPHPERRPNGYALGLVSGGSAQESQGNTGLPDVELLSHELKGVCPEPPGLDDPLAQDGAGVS
# Adenosine receptor A2b = target: T2, Adenosine receptor A2b (Homo sapiens, UniProt P29275); assay: Antagonist activity at adenosine A2b receptor (unknown origin)
# T2 sequence (P29275 whole entry): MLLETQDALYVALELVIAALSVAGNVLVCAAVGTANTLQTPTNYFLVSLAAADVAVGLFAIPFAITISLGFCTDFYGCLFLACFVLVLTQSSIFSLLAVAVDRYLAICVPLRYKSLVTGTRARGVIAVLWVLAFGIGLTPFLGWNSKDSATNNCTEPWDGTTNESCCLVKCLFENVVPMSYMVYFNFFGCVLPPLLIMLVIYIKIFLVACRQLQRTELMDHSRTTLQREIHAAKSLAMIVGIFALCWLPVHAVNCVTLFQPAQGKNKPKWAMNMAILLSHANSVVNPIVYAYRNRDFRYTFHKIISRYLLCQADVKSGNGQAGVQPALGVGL
# Rattus norvegicus [9] = assay: Anti-inflammatory activity in Sprague-Dawley rat assessed as inhibition of LPS-induced neutrophilia at 1000 ug/kg, it administered as suspension with Penn-Century micro-sprayer aerosolizer dosed 1 hrs before LPS challenge and measured 5 hrs post dose; assay type: functional; settings: inhaled or nasal; summary of the method: as §1
# Rattus norvegicus [10] = assay: Anti-inflammatory activity in Sprague-Dawley rat assessed as inhibition of LPS-induced neutrophilia at 100 ug/kg, it administered as suspension with Penn-Century micro-sprayer aerosolizer dosed 1 hrs before LPS challenge and measured 5 hrs post dose; assay type: functional; settings: inhaled or nasal; summary of the method: as §1
# Rattus norvegicus [11] = assay: Anti-inflammatory activity in Sprague-Dawley rat assessed as inhibition of LPS-induced neutrophilia at 1000 ug/kg, it administered as dry powder with lactose carrier through Penn-Century insufflator dosed 18 hrs before LPS challenge and measured 22 hrs post dose; assay type: functional; summary of the method: as §2
# [12] = Pro-inflammatory activity in Sprague-Dawley rat assessed as induction of neutrophilia at 1000 ug/kg, it administered as dry powder with lactose carrier through Penn-Century insufflator; settings: in vivo, inhaled_or_intranasal, 1 mg/kg
# Rattus norvegicus [13] = assay: Anti-inflammatory activity in Sprague-Dawley rat assessed as inhibition of LPS-induced neutrophilia at 10 to 1000 ug/kg, it administered as suspension with Penn-Century micro-sprayer aerosolizer dosed 18 hrs before LPS challenge and measured 22 hrs post dose; assay type: functional; settings: inhaled or nasal; summary of the method: as §1
# Rattus norvegicus [14] = assay: Anti-inflammatory activity in Sprague-Dawley rat assessed as inhibition of LPS-induced neutrophilia at 100 ug/kg, it administered as dry powder with lactose carrier through Penn-Century insufflator dosed 1 hrs before LPS challenge and measured 5 hrs post dose; assay type: functional; summary of the method: as §2
# [15] = Basicity constant, pKB of the compound; assay type: physicochemical
# Rattus norvegicus [16] = assay: Anti-inflammatory activity in Sprague-Dawley rat assessed as inhibition of LPS-induced neutrophilia at 100 ug/kg, it administered as suspension with Penn-Century micro-sprayer aerosolizer dosed 18 hrs before LPS challenge and measured 22 hrs post dose; assay type: functional; settings: inhaled or nasal; summary of the method: as §1
# Rattus norvegicus [17] = assay: Anti-inflammatory activity in Sprague-Dawley rat assessed as inhibition of LPS-induced neutrophilia at 300 ug/kg, it administered as suspension with Penn-Century micro-sprayer aerosolizer dosed 18 hrs before LPS challenge and measured 22 hrs post dose; assay type: functional; settings: inhaled or nasal; summary of the method: as §1
# Rattus norvegicus [18] = assay: Anti-inflammatory activity in Sprague-Dawley rat assessed as inhibition of LPS-induced neutrophilia at 30 ug/kg, it administered as suspension with Penn-Century micro-sprayer aerosolizer dosed 18 hrs before LPS challenge and measured 22 hrs post dose; assay type: functional; settings: inhaled or nasal; summary of the method: as §1
# Rattus norvegicus [19] = assay: Anti-inflammatory activity in Sprague-Dawley rat assessed as inhibition of LPS-induced neutrophilia at 6000 ug/kg, it administered as dry powder with lactose carrier through Penn-Century insufflator dosed 18 hrs before LPS challenge and measured 22 hrs post dose; assay type: functional; summary of the method: as §2
SMILES,IC50 [1],IC50 [2],metabolised at 20 min [3],metabolised at 20 min [4],IC50 (Adenosine receptor A1),IC50 (Adenosine receptor A2a),IC50 (Adenosine receptor A2b),ED50 (Rattus norvegicus [5]),inhibition in vivo at 1 mg/kg (Rattus norvegicus [6]),inhibition in vivo at 0.1 mg/kg (Rattus norvegicus [10]),other results
CCn1nc(-c2cccc(-c3ccc(O)cc3)c2)cc(NC(=O)Nc2c(Cl)cncc2Cl)c1=O,0.9 nM,117 nM,2%,0.3%,–,–,–,–,–,–,–
CCn1nc(-c2cccc(-c3ccc(CC(=O)NCCCCCCCN(C)CCO)cc3)c2)cc(NC(=O)Nc2c(Cl)cncc2Cl)c1=O,0.57 nM,323 nM,–,–,61 nM,86 nM,94 nM,–,–,69%,fold change (FC) [12]: 1.9; ED50 (Rattus norvegicus [13]): 0.091 mg/kg; inhibition in vivo at 0.1 mg/kg (Rattus norvegicus [14]): 23%
CCn1nc(-c2cccc(-c3cccc(C(=O)NCCN4CCCCC4)c3)c2)cc(NC(=O)Nc2c(Cl)cncc2Cl)c1=O,0.43 nM,81 nM,–,–,6 nM,22 nM,169 nM,–,–,66%,pKb [15]: 11.2; fold change (FC) [12]: 1.1
CCn1nc(-c2cccc(-c3cccc(C(=O)NCCN4CCNCC4)c3)c2)cc(NC(=O)Nc2c(Cl)cncc2Cl)c1=O,0.34 nM,125 nM,–,–,2 nM,9 nM,–,–,–,62%,pKb [15]: 9.8; inhibition in vivo at 0.1 mg/kg (Rattus norvegicus [16]): 40%
CCNC(=O)c1cc(C(=O)NCCCN(C)C)cc(-c2cccc(-c3cc(NC(=O)Nc4c(Cl)cncc4Cl)c(=O)n(CC)n3)c2)c1,0.36 nM,–,–,–,537 nM,> 1000 nM,368 nM,0.018 mg/kg,–,–,inhibition in vivo at 0.1 mg/kg (Rattus norvegicus [16]): 48%; inhibition in vivo at 0.3 mg/kg (Rattus norvegicus [17]): 60%; inhibition in vivo at 0.03 mg/kg (Rattus norvegicus [18]): 58%
CCn1nc(-c2cccc(-c3ccc(O)c(F)c3)c2)cc(NC(=O)Nc2c(Cl)cncc2Cl)c1=O,2.4 nM,93 nM,6%,3%,–,–,–,0.342 mg/kg,–,–,–
CCn1nc(-c2cccc(-c3cncc(O)c3)c2)cc(NC(=O)Nc2c(Cl)cncc2Cl)c1=O,0.29 nM,64 nM,36%,16%,11 nM,333 nM,111 nM,–,23%,–,inhibition in vivo at 1 mg/kg (Rattus norvegicus [9]): 58%

# The remaining compounds from weak to strong by IC50 [1], led by results:
IC50 [1],IC50 [2],metabolised at 20 min [3],metabolised at 20 min [4],IC50 (Adenosine receptor A1),IC50 (Adenosine receptor A2a),IC50 (Adenosine receptor A2b),SMILES,ED50 (Rattus norvegicus [5]),inhibition in vivo at 1 mg/kg (Rattus norvegicus [6]),inhibition in vivo at 0.1 mg/kg (Rattus norvegicus [10]),other results
4 nM,36 nM,–,–,> 1000 nM,> 1000 nM,> 1000 nM,O=C(Nc1c(Cl)cncc1Cl)c1ccc(OC(F)F)c(OCC2CC2)c1 [ROFLUMILAST],0.126 mg/kg,24%,–,inhibition in vivo at 1 mg/kg (Rattus norvegicus [9]): 80%; ED50 (Rattus norvegicus [13]): > 1 mg/kg; ED50 (Rattus norvegicus [7]): 0.204 mg/kg; inhibition in vivo at 6 mg/kg (Rattus norvegicus [19]): 37%
0.7 nM,95 nM,21%,3%,87 nM,168 nM,172 nM,CCn1nc(-c2cccc(-c3cccc(O)c3)c2)cc(NC(=O)Nc2c(Cl)cncc2Cl)c1=O,0.416 mg/kg,0%,–,ED50 (Rattus norvegicus [7]): 0.551 mg/kg; inhibition in vivo at 2 mg/kg (Rattus norvegicus [8]): 7%
0.55 nM,373 nM,0%,–,–,–,–,CCn1nc(-c2cccc(-c3ccc(C(=O)O)cc3)c2)cc(NC(=O)Nc2c(Cl)cncc2Cl)c1=O,–,25%,50%,inhibition in vivo at 1 mg/kg (Rattus norvegicus [9]): 59%; ED50 (Rattus norvegicus [7]): 0.015 mg/kg; inhibition in vivo at 1 mg/kg (Rattus norvegicus [11]): 8%
0.07 nM,59 nM,–,–,15 nM,33 nM,145 nM,CCn1nc(-c2cccc(-c3cccc(C(=O)NCCN4CCOCC4)c3)c2)cc(NC(=O)Nc2c(Cl)cncc2Cl)c1=O,–,–,52%,pKb [15]: 8.3; fold change (FC) [12]: 1.1
